Cl transport mod = KCC2 cotransporter modulators, thallium flux, primary screen, cell-based, HEK293 KCC2, FluoZin-2 fluorescence, MLSMR; KCC2 cells, thallium flux FluoZin-2 fluorescence; B-score of Tl+ flux slope (higher = more flux/activation; lower = inhibition) at 10 µM; hit rate 2.2% among 190,000; AID 1456, 2008;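 active = thallium flux slope and its plate-corrected score both differing from the plate sample mean at a set confidence after two filtering rounds, in either direction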;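 also: slope of fluorescence scaled to starting intensity during 10 to 20 s after thallium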
WT yeast gro inh = growth inhibition of WT strain, primary screen, mitochondrial fusion inhibitor project, WT and mutant strains, chemical genetic; mitochondrial fusion phenotypic screen; inhibition, % at 10 µM; hit rate 2.1% among 190,000; AID 1362, 2008; in the data active = inhibition above about 58%; tested in S. cerevisiae
ROMK primary = ROMK potassium channel modulators, primary screen, cell-based, thallium flux, MLSMR library; ATP-sensitive inward rectifier potassium channel 1 (Homo sapiens), P48048; B-score at 10 µM; hit rate 2% among 130,000; AID 1918, 2009; Tet-inducible ROMK, thallium flux fluorescence; actives lie on both sides;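 active = signal ratio slope over the read window, or its plate-corrected B-score, at least 3 SD from the plate mean, either direction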;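 also: B-score of the F/F0 ratio slope over 7 to 12 s after thallium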
14-3-3 Bad PPI = inhibitors of 14-3-3 zeta/Bad binding, primary screen, biochemical, TR-FRET, bovine 14-3-3 zeta | TR-FRET 14-3-3zeta/Dy647-pBad peptide displacement, 1 h | inhibition, % at 21.7 µM | hit rate 0.71% among 220,000;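 active = inhibition above about 70%, limit read from the data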;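 also: 0% = full 14-3-3 plus peptide FRET controls and 100% = background without 14-3-3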
Target sequence (P63103 whole entry, looked up): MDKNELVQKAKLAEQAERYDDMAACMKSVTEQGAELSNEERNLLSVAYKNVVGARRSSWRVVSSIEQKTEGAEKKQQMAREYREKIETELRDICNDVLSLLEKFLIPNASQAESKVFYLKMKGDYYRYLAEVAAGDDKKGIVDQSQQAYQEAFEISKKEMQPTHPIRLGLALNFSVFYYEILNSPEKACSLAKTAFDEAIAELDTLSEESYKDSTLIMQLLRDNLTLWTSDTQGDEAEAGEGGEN
NCF1 inh = p47phox/p22phox peptide binding inhibitors, primary screen, biochemical, uHTS, NADPH oxidase regulatory subunit; hit rate 0.53% among 220,000; inhibition, % at 24.7 µM; fluorescence polarization, 2 h;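 active = inhibition above about 30%, limit read from the data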;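 also: 0% = p47phox with labelled peptide and 100% = labelled peptide alone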
Target sequence (P14598 whole entry, looked up): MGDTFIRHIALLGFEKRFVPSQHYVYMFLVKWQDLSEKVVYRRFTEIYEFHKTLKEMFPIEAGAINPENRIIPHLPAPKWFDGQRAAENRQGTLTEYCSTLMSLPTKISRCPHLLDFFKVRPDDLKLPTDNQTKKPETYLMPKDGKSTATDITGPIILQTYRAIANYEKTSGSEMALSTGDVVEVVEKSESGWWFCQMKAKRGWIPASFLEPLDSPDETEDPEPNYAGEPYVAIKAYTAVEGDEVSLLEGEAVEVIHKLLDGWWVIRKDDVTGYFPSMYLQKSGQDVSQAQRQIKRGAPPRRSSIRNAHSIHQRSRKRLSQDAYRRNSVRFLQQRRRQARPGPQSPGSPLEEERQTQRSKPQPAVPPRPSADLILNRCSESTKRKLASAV
RBBP9 inhibitor = human RBBP9 inhibitors, primary screen, biochemical, fluorescence polarization, FP-Rh probe, HTS; Serine hydrolase RBBP9 (Homo sapiens), O75884; recombinant RBBP9; inhibition, % at 7.94 µM; hit rate 0.2% among 220,000; AID 1515, 2009;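 active = inhibition above the campaign mean of all tested compounds plus 3 SD, cut at about 14% in these data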;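 also: plate controls were DMSO wells with RBBP9 for no effect and wells lacking RBBP9 protein for full effect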
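Material: RBBP9 protein. Amount: RBBP9 at 2.5 µM in dispensed solution, before mixing. Schedule: 30 min then 45 min, 25 °C. Medium: Tris buffer pH 8.0, NaCl, Pluronic. Measured by: fluorescence polarization. Measure: percent inhibition from mP, scaled between DMSO and no-protein wells. Replication: one well per compound.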
Starred values were filed as active, the others as inactive; i = inactive; . = no result shown. This is a sample that favours compounds with a hit; in the whole collection about 5.8% have one here.

SMILES	Cl transport mod	WT yeast gro inh	ROMK primary	14-3-3 Bad PPI	NCF1 inh	RBBP9 inhibitor
N#C/C(=C\c1ccc(C(=O)O)cc1)c1nc2sc3c(c2c(=O)[nH]1)CCCC3	-0.39	.	.	38	104*	-1
c1csc(-c2nnc(Cc3cccc4ccccc34)o2)c1	-1.6	9	.	-3	-19	-9
C#CCNC(=O)C1CCN(c2cc(C)nc(-c3ccccc3)n2)CC1	-0.24	-2	-0.36	-21	0	-3
COc1ccc(-c2cc(C(=O)NNC(=S)NC(=O)c3c(-c4ccccc4)noc3C)[nH]n2)cc1	-0.45	-2	0.22	-26	-18	-3
CCOc1ccc2nc(COC(=O)c3cccs3)c(C(C)=O)[n+]([O-])c2c1	-0.87	.	.	11	-12	4
CC1CCCN(c2nc3nonc3nc2N2CCCC(C)C2)C1 (centres undefined)	-1.2	2	-1.3	-7	-10	1
CC(C)(C)NC(=S)NC(=O)C12CCC3CC(CC(C3)C1)C2	0.34	73*	-0.86	-5	-5	0
Cc1ccc(CNC(=O)CCCc2ccccc2)cc1	.	7	.	-7	-2	-7
CCOP1(=O)OCC2OC(n3cnc4c(N)ncnc43)C(O)C2O1 (centres undefined)	0.15	.	-0.13	-1	-12	-5
O=C(/C=C/c1ccc(Cl)cc1Cl)NCCSc1ccccc1	-1.2	64*	0.5	2	9	1
c1ccc(CN(Cc2cccs2)C(c2cccs2)c2nnnn2C2CCCC2)cc1 (centres undefined)	0.85	26	.	87*	-5	-8
CC(C)Nc1nc(NC(C)(C)C)nc(Oc2ccc(=O)n(C)n2)n1	-0.061	11	-0.34	-13	3	-7
O=C1N/C(=C/c2ccc(N3CCCC3)cc2)C(=O)N1c1ccccc1	-0.64	-15	-0.04	-2	4	-1
CCOC(=O)C1=C(NC(=S)NC(=O)c2ccccc2)c2ccccc2CC1C(C)C (centres undefined)	.	78*	.	-4	-4	-7
CCN(CC)CCN1C(=O)c2oc3ccccc3c(=O)c2C1c1cccc(Br)c1 (centres undefined)	24*	-2	-0.86	1	-18	0
CSc1nc(N2CCOCC2)c2ccccc2n1	-0.42	13	.	8	-6	-8
S=c1[nH]nc(NCCCN2CCOCC2)s1	0.7	.	.	0	78*	-11
CN(C)CCCN(C(=O)CCc1ccccc1)c1nc2ccc(F)cc2s1	0	89*	.	1	-87	0
S=C(NCCc1ccccc1)N/N=C/C1CCCCC1	1	72*	-1.2	-6	1	-3
c1ccc(Cn2nnc3c(N4CCCC4)ncnc32)cc1	.	-10	-0.36	22	0	-3
Cc1[nH]n(-c2ccccc2)c(=O)c1Sc1ccc(Cl)cc1	-0.44	0	.	12	-12	-9
CN1CCN(/N=C/c2ccc(N(c3ccccc3)c3ccccc3)cc2)CC1	-0.28	95	0.074	2	46*	8
COc1ccccc1CNC(=O)C1CC(c2c(Cl)cccc2Cl)=NO1 (centres undefined)	.	13	.	70*	-9	-3
CN(C)c1ccc(N=Cc2nc(-c3ccccc3)oc2OC(=O)c2ccccc2)cc1	i	-10	.	-2	-81	-3
CN(C)c1ccc(/C=[N+](\[O-])C2N(c3ccccc3)C(=S)SC2(C)C)cc1 (centres undefined)	0.98	-4	0.75	-6	3	-5
SMILES	Cl transport mod	WT yeast gro inh	ROMK primary	14-3-3 Bad PPI	NCF1 inh	RBBP9 inhibitor
Cc1nc(Cl)c(Cl)n1CCOc1ccccc1	0.013	.	.	3	-8	-4
O=C(Nc1nc(-c2ccc(Cl)cc2)cs1)c1cccnc1	-0.078	1	.	6	-15	-14
Cc1ccc(Cl)cc1N1CCN(C(=O)c2ccc3nc[nH]c3c2)CC1	0.48	-16	.	-1	123*	2
O=C(C1CCN(S(=O)(=O)c2ccccc2F)CC1)N1CCc2ccccc2C1	-2.9	-3	-0.94	-19	-5	0
COc1cccc(CC(=O)Nc2ccc3nc(C)sc3c2)c1	-0.11	64*	-0.63	-4	-14	-5
Clc1cccc(COn2c(-c3ccc(Cl)cc3Cl)nc3ncccc32)c1	.	67*	1.5	5	-20	-10
N#Cc1c(N)nc(SCc2ccncc2)c(C#N)c1-c1cccs1	0.36	16	.	-5	-43	-8
O=C1C=C(NCc2ccc3c(c2)OCO3)CC(c2ccccc2)C1 (centres undefined)	-1.9	-13	-0.13	-13	-14	-5
O=C(c1ccc(S(=O)(=O)N2CCOCC2)cc1)N(c1cccc(Cl)c1)C1C=CS(=O)(=O)C1 (centres undefined)	-0.65	4	0.4	-3	2	-4
COc1ccc(O)c(CN2CCN(C/C=C/c3ccccc3)CC2)c1	0.014	4	-2.2	74*	-7	-3
CCOC(=O)C1CCN(C(=O)Nc2ccc(OCc3ccccc3)cc2)CC1	-0.95	.	-0.89	0	44*	-1
CCOc1ccc(CCNC(=O)Cn2cccc2C(=O)c2ccccc2C)cc1OCC	-1.7	-2	0.046	-20	-20	1
Cc1ccc(-n2c(C)nn(CC#N)c2=O)cc1	-0.46	-11	-0.027	87*	-4	-1
Cc1ccc(NC2=C/C(=N/S(=O)(=O)c3cccs3)c3ccccc3C2=O)cc1C	0.21	6	-0.005	-4	36*	-3
Cc1ccc(C(=O)NC(=S)/C=C2\N(C)c3ccccc3C2(C)C)cc1	2.3	67*	.	-4	-52	-6
COC(=O)Cn1c(=NC(=O)c2nc3ccccc3s2)sc2cc(S(C)(=O)=O)ccc21	-2	-7	0.47	-12	-34	1
CNCCCC1Sc2ccccc2Oc2ccccc21 (centres undefined)	1.6	7	-3.7*	41	-8	-5
CSc1nncn1/N=C/c1ccc2c(c1)OCO2	-0.56	64*	.	2	-15	-1
CC(=O)Nc1ccc(NC(=O)C(C)OC(=O)c2ccccc2NS(=O)(=O)c2cccs2)cc1 (centres undefined)	-2.9	.	.	0	0	-8
Cc1nc2ccc(S(=O)(=O)Nc3cccc(-c4nc5cccnc5s4)c3)cc2s1	-0.61	72*	-1.4	1	-22	-6
CCOC(=O)C1=C(CS(=O)(=O)c2ccccc2)NC(=O)NC1c1ccccc1 (centres undefined)	0.17	-2	.	13	-2	-10
O=C(O)C1CC=CCC1C(=O)Nc1ccc(N2CCN(Cc3ccccc3)CC2)cc1 (centres undefined)	0.28	13	-0.47	-5	-3	-9
CN(C)c1ccc(C(=S)NC2CCCCC2)cc1	0.022	-1	-0.021	-5	18	-3

High-throughput results deposited in PubChem BioAssay by several laboratories.
